Assay results collected from several papers.
Compare with care: the assays were run in different laboratories.
Target: Mitogen-activated protein kinase kinase kinase kinase 2 (MAP4K2, Homo sapiens, UniProt Q12851)
One construct used (Q12851 1-820): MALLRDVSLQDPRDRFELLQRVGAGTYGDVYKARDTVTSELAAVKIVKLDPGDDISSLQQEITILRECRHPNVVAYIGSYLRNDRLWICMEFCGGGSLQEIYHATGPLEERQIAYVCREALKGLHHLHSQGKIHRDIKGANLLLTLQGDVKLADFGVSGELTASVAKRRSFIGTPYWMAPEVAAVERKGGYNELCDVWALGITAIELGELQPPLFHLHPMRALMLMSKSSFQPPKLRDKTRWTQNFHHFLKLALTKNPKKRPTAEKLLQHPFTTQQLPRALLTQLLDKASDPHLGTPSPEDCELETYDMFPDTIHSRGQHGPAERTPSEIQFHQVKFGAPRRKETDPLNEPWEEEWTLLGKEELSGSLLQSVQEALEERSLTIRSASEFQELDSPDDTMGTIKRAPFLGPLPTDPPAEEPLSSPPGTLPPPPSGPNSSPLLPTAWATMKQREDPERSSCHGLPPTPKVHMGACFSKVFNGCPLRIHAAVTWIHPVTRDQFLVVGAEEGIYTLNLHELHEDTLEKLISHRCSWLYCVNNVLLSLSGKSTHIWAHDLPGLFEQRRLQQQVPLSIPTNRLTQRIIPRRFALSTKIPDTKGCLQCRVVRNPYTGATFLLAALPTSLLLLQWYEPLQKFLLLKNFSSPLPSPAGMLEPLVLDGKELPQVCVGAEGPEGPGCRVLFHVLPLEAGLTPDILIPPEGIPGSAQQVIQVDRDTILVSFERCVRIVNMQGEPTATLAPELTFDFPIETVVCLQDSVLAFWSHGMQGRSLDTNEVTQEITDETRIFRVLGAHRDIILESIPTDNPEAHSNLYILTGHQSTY

`Cc1c[nH]c2nccc(Oc3c(F)cc(Nc4cc(Cl)nc(N)n4)cc3F)c12` has a remaining binding of 69% (cell-free assay; competition with immobilised ligand; 0.1 µM).
With `CN(C)c1ncc(F)c(-c2cnn3ncccc23)n1` the remaining binding was 82% (binding; 1 µM).
`CO[C@H]1CC[C@H](CNc2ccc(S(=O)(=O)NC(=O)c3ccc(N4CCN(CC5=C(c6ccc(Cl)cc6)CC(C)(C)CC5)CC4)cc3Oc3cnc4[nH]ccc4c3)cc2[N+](=O)[O-])CC1` gave a remaining binding of 83% (cell-free assay; competition with immobilised ligand; 1 µM).
The remaining binding of `O=C(c1ccc(Nc2ncc(Cl)c(-c3cc4ccccc4s3)n2)cc1)N1CCC(N2CCCC2)CC1` is reported as 36% (binding; competition with immobilised ligand; 1 µM).
With `CC(=O)C1=C(C)N(c2cccc(C(F)(F)F)c2)C(=O)N[C@@H]1c1ccc(C#N)nc1` the remaining binding was 100% (cell-free assay; competition with immobilised ligand; 1 µM).
`CNC(=O)[C@@H]1CC[C@@H](n2c(-c3ccc4cnccc4c3)nc3ccc(C(=O)NCc4cccc(C(N)=O)c4)cc32)C1` gave a remaining binding of 100% (binding; competition with immobilised ligand; 1 µM).
With `COc1ccnn2ncc(-c3ccnc(N(C)C)n3)c12` the remaining binding was 73% (binding; 1 µM).
`CNC(=O)Nc1ccc2c(c1)CC[C@@]21OC(=O)N(CC(=O)N(Cc2ccc(F)cc2)[C@@H](C)C(F)(F)F)C1=O` gave a remaining binding of 76% (cell-free assay; competition with immobilised ligand; 1 µM).
With `O=C(NCC1CCOCC1)c1n[nH]cc1NC(=O)c1c(F)cccc1F` the remaining binding was 100% (binding; competition with immobilised ligand; 1 µM).
`O=C(O)c1cc(-c2ccc(C3CCNCC3)cc2)c2ccc(-c3ccc(C(F)(F)F)cc3)cc2c1` gave a remaining binding of 100% (cell-free assay; competition with immobilised ligand; 1 µM).
For `COc1ncc2cc3ccccc3nc2c1C#N`, the remaining binding was 84% (cell-free assay; competition with immobilised ligand; 5 µM).
`C[C@@H]1CCN(c2nccc(-c3cnn4ncccc34)n2)C1` gave a remaining binding of 70% (binding; 1 µM).
`O=C(NCCCN1CCOCC1)c1ccc(Nc2ncc(Cl)c(-c3ccc(Cl)s3)n2)cc1` has a remaining binding of 31% (binding; competition with immobilised ligand; 1 µM).
`CC1CCCN1c1nccc(-c2cnn3ncccc23)n1` (stereo not shown) gave a remaining binding of 100% (binding; 1 µM).
The remaining binding of `C=CC(=O)N1CCC(C(=O)NCC(=O)N2CCN(c3nc(-c4cnc(N)nc4C(F)F)nc(N4CCOCC4)n3)CC2)CC1` is reported as 100% (binding; competition with immobilised ligand; 1 µM).
With `Cc1cnn2ncc(-c3ccnc(N(C)C)n3)c2c1` the remaining binding was 99% (binding; 1 µM).
For `CNCc1ccccc1-c1csc([C@H](C)Nc2nc(C)nc3cc(OC)c(OC)cc23)c1`, the remaining binding was 97% (cell-free assay; competition with immobilised ligand; 1 µM).
`COc1cnc(Nc2cccc(S(N)(=O)=O)c2)nc1N1CCN(c2ccccc2)C(=O)C1` gave a remaining binding of 95% (binding; competition with immobilised ligand; 1 µM).
With `F[C@@H]1CCN(c2nccc(-c3cnn4ncccc34)n2)C1` the remaining binding was 100% (binding; 1 µM).
The remaining binding of `O=C(N1CCS(=O)(=O)CC1)N1C[C@H](c2ccc(OC(F)(F)F)cc2)C[C@H](c2nc(C3CC3)no2)C1` is reported as 94% (cell-free assay; competition with immobilised ligand; 1 µM).
`Cc1cnc(Nc2ccc(C(=O)N3CCC(N4CCCC4)CC3)cc2)nc1-c1cc2ccccc2s1` has a remaining binding of 41% (binding; competition with immobilised ligand; 1 µM).
`c1cncc(-c2cccc(Nc3nccc(NC4CCCCC4)n3)c2)c1` gave a remaining binding of 67% (binding; competition with immobilised ligand; 10 µM).
